Experimental findings from the RNAGym collection of RNA variant scans (doi:10.1126/science.aae0568) are described below.

Variants at the floor of the assay were thinned out.

First the molecules themselves.
B1: tRNA (parent)
chain: GUUCCGUUGGCGUAAUGGUAACGCGUCUCCCUCCUAAGGAGAAGACUGCGGGUUCGAGUCCCGUACGGAACG

Variants of B1 are the subject of the data set. Nature of the data set: yeast fitness relative to wild type (ratio to wild type); higher = fitter; tRNA-Arg(CCU), competitive growth, 37 C, YPD. An outline of the steps:
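The tRNA-Arg(CCU) gene variants were made by chemical synthesis with a 3% per-site mutation rate at 69 sites and inserted at the native genomic locus of Saccharomyces cerevisiae. After pooling, the strains were competed in YPD at 37°C for 24 hours in six parallel replicates. Gene amplicons from the start population and each end population were read by 100-nucleotide paired-end sequencing, and Darwinian fitness relative to wild type was taken from genotype frequency changes. Genotypes needed ≥ 100 starting reads, and estimates < 0.5 were set to 0.5.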
On to GUUCCGUUGGCGUAAUGGUUACGCGUCUCCCUCCUAAGGAGAAGACUGCGGGUUCGAGUCCCGAACGGAACG [A20U U64A], for which the yeast fitness came out at 0.821.
Consider GUUCCGUUGGCGUAAUGGUUACGCGUCCCCCUCCUAAGGAGAAGACUGUGGGUUCGAGUCCCGUACGGAACG [A20U U28C C49U], for which the yeast fitness was determined as 0.61.
Take GUUCCGUUGGCGUAAUGGUACCGCGUCUCCCUCCUAAGGAGAAGUCAGCGGGAUCGAGUCCCGUACGGAACG [A21C A45U U47A U53A]: the yeast fitness is not above 0.5.
Consider GUUCCGUUGGCGUAAUGGUUACGCGUCUCCCUCCCAAGGAGAAGACUGUGGGUUUGAGUCCCGCACGGAACG [A20U U35C C49U C55U U64C], for which the yeast fitness was determined as 0.588.
Then GUUCCGUUGGCGUAAUGGUUACGCGACUCCCUCCUAAGGAGAAGACUGCGGGUUCGAGUCCCGUCCCGAACG [A20U U26A A65C G67C], with 0.563; and GUUCCGUUGGCGUAAUGGUACCGCGUCUCCCUCCUAAGGAGUAGACUGCGGGUUCGAAUCCCGUACGGAACG [A21C A42U G58A], with 0.549.
Then GUUCCGUUGGCGUAAUGGUUACGCGUCUCCCUCCUAAGGAGAAGACUCCGGGUUCGAGUCCCGUACGGAACG [A20U G48C], with 0.84; and GUUCCGUUGGCGUAAUGGUUACGCGUCACCCUCCUAAGGAGAAGACUGCGGGUUCGAGUCCCGUACGGUACG [A20U U28A A69U], with 0.585; and GUUCCGUUGGCGUAAUGGUUACGCGUCUCCCUCCUAAGGAGAAGACUGCGGGUUCGAAUCCCGUACGGAACG [A20U G58A], with 0.907.
Take GUUCCGUUGGCGUAAUGGUACCGCGUCUCCCUCCUAAGGAGAAGCCUGUGGGUUCGAGUCCCGCACGGAACG [A21C A45C C49U U64C]: the yeast fitness is not above 0.5.
The figure for GUUCCGUUGGCGUAAUGGUUACGCGUCUCCCUCCUAAGGAGAAGACAGCGGGUUCGAGUCCCGUACGGAACG [A20U U47A] is 0.673; for GUUCCGUUGGCGUAAUGGUUACGCGUCUCCCUCCUAAGGAGAAGACUGCAGGUUCGAGUCCCGUACGGAACG [A20U G50A] it is 0.88.
Then GUUCCGUUGGCGUAAUGGUUACGCGUCUCCCUCCCAAGGAGAAGACUGCGGGUUCGAGACCCGUACGGAACG [A20U U35C U59A], with not above 0.5; and GUUCCGUUGGCGUAAUGGUUACGCGUCUCCCUCCUAAGGAGAAGACUGCAGGUUCGUGUCCCGUACGGAACG [A20U G50A A57U], with 0.529; and GUUCCGUUGGCGUAAUGGUACCGCGUCUCCCUCCUAAGGAGAAGACUGCGGGUUCGCGUCCAGUACGGAACG [A21C A57C C62A], with not above 0.5.
Turning to GUUCCGUUGGCGUAAUGGUUACGCGUCUCCCUCCUAAGGAGAAGACUACGGGUUCGAGUCCCGCACGGAACG [A20U G48A U64C], the yeast fitness was 0.589.
Then GUUCCGUUGGCGUAAUGGUUACGCGUCUCCCUCCCGAGGAGAAGACUGCGGGUUCGAGUCCCGUACGGAACG [A20U U35C A36G], with 0.592; and GUUCCGUUGGCGUAAUGGUACCGCGUCUCCCUCCUAAGGAGUAGACUGCGGGUACGAGUCCCGUACGGAACG [A21C A42U U54A], with not above 0.5.
Then GUUCCGUUGGCGUAAUGGUUACGCGUCUCCCUCCAAAAGAGAAGACUGCGGGUUCGAGUCCCGUACGGAACG [A20U U35A G38A], with 0.613; and GUUCCGUUGGCGUAAUGGUUACGCGUCUCCCUCCUAAGGAGAAGACUGCGGGUUCGAGUCCCGUACUGAACG [A20U G67U], with 0.681; and GUUCCGUUGGCGUAAUGGUUACGCGUCACCCUCCUAACGGGAAGACUGCGGGUUCGAGCCCCGUACGGAACG [A20U U28A G38C A40G U59C], with 0.637.
Take GUUCCGUUGGCGUAAUGGUACCGCGUCUCCCUCCUAUGGAGAAGACUGCGGGUUCGAAUCCCGUACGGAACG [A21C A37U G58A]: the yeast fitness was not above 0.5.
Consider GUUCCGUUGGCGUAAUGGUUACGCGUCUCCCCCCUAACGAGAAGACUGCGGGUUCGAGUCCCGUGCGGAACG [A20U U32C G38C A65G], for which the yeast fitness was not above 0.5.
On to GUUCCGUUGGCGUAAUGGUACCGCGUCUCCCUCCUAAGGAGAUGACUGCGGGUUCGAGUCCCGUACGGAACG [A21C A43U], for which the yeast fitness was found to be 0.902.
The figure for GUUCCGUUGGCGUAAUGGUACCGCGUCUCCCUCCUAAGGAGAAGCCGGUGGGUUCGAGUCCCGUACGGAACG [A21C A45C U47G C49U] is not above 0.5; for GUUCCGUUGGCGUAAUGGUUACGCGUCUCCCUCCUAAGGAGAAGACUGCGGGUUCGAGCCCCGUACGGAACG [A20U U59C] it is 0.917.
With GUUCCGUUGGCGUAAUGGUUACGCGUCUCCCUCCUAAGGAGAAGACUGCGAGGUCGAGUGCCGUACGGAACG [A20U G51A U53G C60G], the yeast fitness is not above 0.5.
The figure for GUUCCGUUGGCGUAAUGGUACCGCGUCUCCCUCCUAAGGAGAUGACUGUGGGUUCGAGUCCCGUACGAAACG [A21C A43U C49U G68A] is not above 0.5; for GUUCCGUUGGCGUAAUGGUACCGCGUCUCCCUCCUAAGGAGAAGCCUGUGGGUCCGAGUCCCGUACGGAACG [A21C A45C C49U U54C] it is not above 0.5; for GUUCCGUUGGCGUAAUGGUACCGCGUCUCCCUCCUAAGGAGUAGACUGCGGGUUCGAGUCCCGUACGGAACG [A21C A42U] it is 0.639.
As to GUUCCGUUGGCGUAAUGGUACCGCGUCUCCCUCCUUAGGAGAAGAUUGCGGGUUCGAGUCCCGUACGGAACG [A21C A36U C46U], the yeast fitness is not above 0.5.
Consider GUUCCGUUGGCGUAAUGGUUACGCGUCUCCCACCUAAGGAGAAGAGUGCGGGUUCGAGUCCCGUACGGAACG [A20U U32A C46G], for which the yeast fitness amounted to 0.586.
Then GUUCCGUUGGCGUAAUGGUUACGCGUCCCCCUCCUAAGGAGAAAAUUACGGGUUCGAGUGCAGUAGGGAACG [A20U U28C G44A C46U G48A C60G C62A C66G], with 0.578.
Take GUUCCGUUGGCGUAAUGGUACCGCGUCUCCCUCCUAGGGAGAAGACUGCGGGUUCGAGGCCCGUACGGAACG [A21C A37G U59G]: the yeast fitness is not above 0.5.
On to GUUCCGUUGGCGUAAUGGUACCGCGUCUCCCUCCUAUGGAGAAGACUGCGGGUUCGAGUCCCGUACGGAACG [A21C A37U], for which the yeast fitness was determined as 0.646.
Then GUUCCGUUGGCGUAAUGGUACCGCGUCUCCCUCCUAGGGAGAAGACUGCGGGUUCGAGUCCCGUACGGAACG [A21C A37G], with 0.638; and GUUCCGUUGGCGUAAUGGUUACGCGUCACCCUCCUAAGGUGAAGACUGCGGGUUCGAGUCCAGUACGGAACG [A20U U28A A40U C62A], with not above 0.5; and GUUCCGUUGGCGUAAUGGUUACGCGACUCCCUCCUAAGGAGAAGACUGCGGGUUCGAGUCACGUACGGCACG [A20U U26A C61A A69C], with not above 0.5.
